Test results reported in ChEMBL document CHEMBL1127362, “Synthesis and pharmacological evaluation of isoindolo[1,2-b]quinazolinone and isoindolo[2,1-a]benzimidazole derivatives related to the antitumor agent batracylin” (J Med Chem, 1994).

Key:
CCRF-CEM = test: Tested for the inhibitory activity against CCRF CEM T- cell leukemia cells; type: functional, cell-based; conditions: Homo sapiens
Summary of the method: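 MTT microtiter tetrazolium assay; CCRF CEM cells seeded at 30 000 cells/well and allowed to attach. Each dose tested in four replicate plates, each with eight DMSO-only control wells.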

Rattus norvegicus = organism: Rattus norvegicus; test: Nuclear count minus the highest cytoplasmic count determined in rat hepatocytes for each cell; type: functional, Hepatocyte
Summary of the method: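 Hepatocytes isolated from F-344 rats (220–300 g), ~5 × 10⁶ cells seeded on coverslips; after 2 h washed, refed with serum-free Williams medium E and exposed together to 10 μCi/mL tritiated thymidine (50–90 Ci/mmol) plus compound in DMSO. Autoradiography after 18–20 h; 20 cells counted per slide, triplicate per concentration, mean ± SD of two experiments. Positive requires net grains >0 with dose response.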

[1] = tested on: DNA topoisomerase II (Bos taurus); test: Relative potency to cause 90% of topoisomerase II-mediated cleavage of liner 8.4-kb YEPG DNA

| IC50 (CCRF-CEM) | Relative activity [1] | Compound | Net grain counts (Rattus norvegicus) |
| --- | --- | --- | --- |
| > 150 µM | 0 | O=C1c2ccccc2C2=Nc3ccc([N+](=O)[O-])cc3CN12 | 10.5 |
| > 200 µM | 0 | O=C1c2ccccc2-c2nc3ccncc3n21 | -10.5 |
| > 200 µM | 0 | Nc1ccc2nc3n(c2c1)C(=O)c1ccccc1-3 | -4.4 |
| > 200 µM | 0 | Cc1cccc2c1nc1n2C(=O)c2ccccc2-1 | -3.5 |
| > 200 µM | 0 | O=C1c2ccccc2-c2nc3ccc(O)cc3n21 | – |
| > 200 µM | 0 | COc1ccc2nc3n(c2c1)C(=O)c1ccccc1-3 | -3.6 |
| 68 µM | 0 | O=C1c2ccccc2-c2nc3ccccc3n21 | -7.4 |
| > 200 µM | 0 | COc1ccc(N)c(N2C(=O)c3ccccc3C2=O)c1 | -8.9 |
| 60 µM | 1 | O=C1c2ccccc2C2=Nc3ccccc3CN12 | -4.5 |
| > 200 µM | 0 | Cc1cccc(N2C(=O)c3ccccc3C2=O)c1[N+](=O)[O-] | -4.1 |
| 71 µM | 0 | Cc1cccc(N)c1N1C(=O)c2ccccc2C1=O | -8.7 |
| 102 µM | 0.1 | O=C1c2ccccc2C2=Nc3ccncc3CN12 | -5.2 |
| > 200 µM | 0 | Cc1cccc2nc3n(c12)C(=O)c1ccccc1-3 | -3.7 |

| Compound | IC50 (CCRF-CEM) | Relative activity [1] | Net grain counts (Rattus norvegicus) |
| --- | --- | --- | --- |
| COc1cc([C@@H]2c3cc4c(cc3[C@@H](O[C@@H]3O[C@@H]5CO[C@@H](C)O[C@H]5[C@H](O)[C@H]3O)[C@H]3COC(=O)[C@H]23)OCO4)cc(OC)c1O [ETOPOSIDE] | 0.002 µM | – | -7.5 |
| Nc1ccc2c(c1)CN1C(=O)c3ccccc3C1=N2 [DANIQUIDONE] | 14 µM | – | 93.1 |
